These results are taken from paper PMC5715471 (ACS chemical neuroscience, 2017).

Read-outs that look alike come from different tables or passages of the source.

Data set [1] has as its system mouse spared nerve injury (SNI) model. In words: Mechanical sensitivity. Format: in vivo. As to conditions: for time after IT injection at which efficacy was seen (onset) / time through which antipain effect persisted: IT 10 μg; for effect on SNI-induced mechanical hypersensitivity: single IT injection, 10 μg, vs vehicle. The gist of the method:
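Male C57Bl6/J mice with SNI (peroneal and tibial sciatic branches cut, sural spared), confirmed hypersensitive 2 weeks post-surgery and screened 21–60 days after SNI. Single intrathecal 10 μg in 5 μL saline (DMSO <5%, vehicle DMSO-matched). Blinded hindpaw von Frey, modified up–down, at set times. n = 4–11. Mean ± SEM; two-way ANOVA with Bonferroni. Repeat injections ≥14 days apart.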

The target of another data set is T1, σ2R/Tmem97 (Rattus norvegicus, UniProt Q5U3Y7).
T1 sequence (Q5U3Y7 1-176): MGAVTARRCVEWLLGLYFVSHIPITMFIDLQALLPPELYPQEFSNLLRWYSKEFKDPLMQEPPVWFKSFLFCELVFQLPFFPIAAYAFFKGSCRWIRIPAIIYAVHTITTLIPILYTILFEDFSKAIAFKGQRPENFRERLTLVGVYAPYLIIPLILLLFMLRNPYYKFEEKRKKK
The experiment in a line: Sigma 2 receptor competition binding with [3H]-ditolylguanidine. To be noted: σ2R from rat PC12 cells.

For data set [2] the following is noted: in vivo; cited from earlier work.
The subject of data set [3] is SK-N-SH neuroblastoma cells. To be noted: cited from earlier work.
A short description of data set [4]: Blood brain barrier crossing. Format: in vivo. As to conditions: no data or reference given.
In data set [5] the test system is mouse spared nerve injury (SNI) model. The experiment in a line: Mechanical sensitivity. The format is in vivo. To be noted: IV 100 mg/kg. The method, boiled down: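 Male C57Bl6/J SNI mice, hindpaw mechanical hypersensitivity confirmed 2 weeks post-surgery. Tail-vein IV injection in 100 μL sterile saline (DMSO stock diluted; vehicle DMSO-matched): test compound 10 mg/kg, gabapentin 100 mg/kg, or vehicle, n = 6 each. Blinded von Frey testing (modified up–down) at set time points. Mean ± SEM; two-way ANOVA with Bonferroni post hoc.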

Consider `CN1CCC2CC1c1cc(N3CCOCC3)ccc12` (racemic) [JWG-1014, (±)-2-Methyl-2,3,4,5-tetrahydro-1H-1,5-methanobenzo[c]-azepin-8-yl)morpholine], for which, in data set [1], the “time after IT injection at which efficacy was seen (onset)” value (shortened to “time after IT injection”) came out at 48 h, the “time through which antipain effect persisted” value stood at 120 h and the “effect on SNI-induced mechanical hypersensitivity” value is “significantly different from vehicle”.

Consider `Clc1ccc2c(c1)C1CC2CCCN1CC1CCCCC1` (racemic) [MFG-1046, (±)-9-Chloro-2-(cyclohexylmethyl)-1,2,3,4,5,6-hexahydro-1,6-methanobenzo[c]azocine], for which, in data set [1], the “time after IT injection” value is 24 h, the “time through which antipain effect persisted” value was 72 h and the “effect on SNI-induced mechanical hypersensitivity” value is listed as “significantly different from vehicle”. Also, the “affinity at σ2R/Tmem97 (in words)” value on σ2R/Tmem97 is “low nM range”.

On to `Fc1ccc(-n2cc(CCCCN3CCC4(CC3)OCc3ccccc34)c3ccccc32)cc1` [Siramesine, reference compound], for which the “effect on SNI-induced mechanical hypersensitivity” value in data set [1] is “small inhibitory effect on mechanical hypersensitivity that was significant at 24 and 48 h”.

As to `c1ccc(CCN2CCC3CC2c2ccccc23)cc1` (racemic) [JSS-1027, (±)-2-Phenethyl-2,3,4,5-tetrahydro-1H-1,5-methanobenzo[c]-azepine], in data set [1], the “time after IT injection” value was found to be 48 h, the “time through which antipain effect persisted” value is on record as 120 h and the “effect on SNI-induced mechanical hypersensitivity” value is recorded as “significantly different from vehicle”. On σ2R/Tmem97, the “affinity at σ2R/Tmem97 (in words)” value is “low nM range”.

Regarding `CN1CCN(c2ccc3c(c2)[C@H]2C[C@@H]3CCN2C(=O)OCc2ccccc2)CC1` [SAS-0132], in data set [1] (SAS-0132 10 μg IT given at the same time as UKH-1114 10 μg), the “effect of co-administration on antinociceptive action of UKH-1114” value is recorded as “completely blocked the effect seen with UKH-1114 given alone”. For the same compound, the “blood brain barrier crossing” value in data set [2] was “cross the blood brain barrier”. The “effect of pretreatment on DKR-1051-induced Ca2+ transient” value in data set [3] (SK-N-SH neuroblastoma cells pretreated with SAS-0132) is “attenuated”.

With `FC(F)(F)c1ccc(-c2ccc3c(c2)C2CC3CCCN2C2CCCC2)cc1` (racemic) [DKR-1051, (±)-2-Cyclopentyl-9-(4-(trifluoromethyl)phenyl)-1,2,3,4,5,6-hexa-hydro-1,6-methanobenzo[c]azocine], the “time of peak relief of mechanical hypersensitivity after dosing” value in data set [1] (IT) is listed as 48 h. Moreover, the “effect on SNI-induced mechanical hypersensitivity” value in data set [1] is “significant antimechanical hypersensitivity effects at either 24 or 48 h”. Also, the “affinity at σ2R/Tmem97 (in words)” value on σ2R/Tmem97 is “high affinity”. For the same compound, the “blood brain barrier crossing” value in data set [4] is on record as “cross the blood brain barrier”. In data set [3] (SK-N-SH neuroblastoma cells), the “effect on intracellular Ca2+” value is “induces a rapid Ca^2+ transient”.

With `NCC1(CC(=O)O)CCCCC1` [Gabapentin, reference compound], in data set [5] (1 and 3 h after injection), the “effect on SNI-induced mechanical hypersensitivity” value is “completely reversed mechanical hypersensitivity”. For the same compound, the mechanical hypersensitivity state entry in data set [5] (24 h after injection) is “fully mechanically hypersensitive again”.
